Data set [1] can be described thus: Thermodynamic solubility of the compound at pH 6.8. The format is physicochemical. The settings on record: buffer, read-out: Therm_solubility. An outline of the steps:
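Thermodynamic solubility measured at pH 6.8 in a single experiment, reported in […].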

Data set [2] has as its target Dual specificity protein kinase CLK2 (Homo sapiens) (UniProt P49760). The data set is described as follows: Inhibition of wild-type human partial length CLK2 (D144 to R498 residues) expressed in bacterial expression system assessed as remaining activity at 1 uM by Kinomescan method relative to control. An outline of the steps: (§1)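 KINOMEscan competition binding panel run with inhibitor at 1 μM; read-out is remaining kinase activity (percent of control).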

The target of data set [3] is Dual specificity protein kinase CLK3 (Homo sapiens) (UniProt P49761). In words: Inhibition of wild-type human full length CLK3 (M1 to R490 residues) expressed in bacterial expression system assessed as remaining activity at 1 uM by Kinomescan method relative to control. The method in brief:
as §1

Data set [4] has as its target T1, Dual specificity tyrosine-phosphorylation-regulated kinase 2 (Homo sapiens, UniProt Q92630).
T1 sequence (Q92630 whole entry): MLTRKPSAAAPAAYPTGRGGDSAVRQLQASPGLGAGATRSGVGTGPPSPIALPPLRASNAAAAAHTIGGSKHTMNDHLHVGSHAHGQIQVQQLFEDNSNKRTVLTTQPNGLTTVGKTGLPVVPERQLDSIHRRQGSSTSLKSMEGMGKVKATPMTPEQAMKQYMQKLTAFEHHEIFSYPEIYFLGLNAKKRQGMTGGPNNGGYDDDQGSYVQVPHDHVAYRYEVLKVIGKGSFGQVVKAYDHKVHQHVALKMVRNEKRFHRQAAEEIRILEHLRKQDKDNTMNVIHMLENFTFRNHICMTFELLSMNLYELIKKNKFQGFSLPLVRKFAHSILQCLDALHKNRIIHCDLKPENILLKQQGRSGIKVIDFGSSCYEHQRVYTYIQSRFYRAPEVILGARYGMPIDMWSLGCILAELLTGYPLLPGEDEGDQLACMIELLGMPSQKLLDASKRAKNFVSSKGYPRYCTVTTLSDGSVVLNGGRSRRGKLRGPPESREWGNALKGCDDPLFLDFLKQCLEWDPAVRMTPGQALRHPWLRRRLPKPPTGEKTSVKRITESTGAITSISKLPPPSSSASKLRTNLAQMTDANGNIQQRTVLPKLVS
In words: Binding affinity to wild-type human full length DYRK2 (M1 to S528 residues) expressed in mammalian expression system measured after 1 hr by competitive binding assay.

For data set [5], the target named is T2, Tyrosine-protein kinase JAK3 (Homo sapiens, UniProt P52333).
T2 sequence (P52333 whole entry): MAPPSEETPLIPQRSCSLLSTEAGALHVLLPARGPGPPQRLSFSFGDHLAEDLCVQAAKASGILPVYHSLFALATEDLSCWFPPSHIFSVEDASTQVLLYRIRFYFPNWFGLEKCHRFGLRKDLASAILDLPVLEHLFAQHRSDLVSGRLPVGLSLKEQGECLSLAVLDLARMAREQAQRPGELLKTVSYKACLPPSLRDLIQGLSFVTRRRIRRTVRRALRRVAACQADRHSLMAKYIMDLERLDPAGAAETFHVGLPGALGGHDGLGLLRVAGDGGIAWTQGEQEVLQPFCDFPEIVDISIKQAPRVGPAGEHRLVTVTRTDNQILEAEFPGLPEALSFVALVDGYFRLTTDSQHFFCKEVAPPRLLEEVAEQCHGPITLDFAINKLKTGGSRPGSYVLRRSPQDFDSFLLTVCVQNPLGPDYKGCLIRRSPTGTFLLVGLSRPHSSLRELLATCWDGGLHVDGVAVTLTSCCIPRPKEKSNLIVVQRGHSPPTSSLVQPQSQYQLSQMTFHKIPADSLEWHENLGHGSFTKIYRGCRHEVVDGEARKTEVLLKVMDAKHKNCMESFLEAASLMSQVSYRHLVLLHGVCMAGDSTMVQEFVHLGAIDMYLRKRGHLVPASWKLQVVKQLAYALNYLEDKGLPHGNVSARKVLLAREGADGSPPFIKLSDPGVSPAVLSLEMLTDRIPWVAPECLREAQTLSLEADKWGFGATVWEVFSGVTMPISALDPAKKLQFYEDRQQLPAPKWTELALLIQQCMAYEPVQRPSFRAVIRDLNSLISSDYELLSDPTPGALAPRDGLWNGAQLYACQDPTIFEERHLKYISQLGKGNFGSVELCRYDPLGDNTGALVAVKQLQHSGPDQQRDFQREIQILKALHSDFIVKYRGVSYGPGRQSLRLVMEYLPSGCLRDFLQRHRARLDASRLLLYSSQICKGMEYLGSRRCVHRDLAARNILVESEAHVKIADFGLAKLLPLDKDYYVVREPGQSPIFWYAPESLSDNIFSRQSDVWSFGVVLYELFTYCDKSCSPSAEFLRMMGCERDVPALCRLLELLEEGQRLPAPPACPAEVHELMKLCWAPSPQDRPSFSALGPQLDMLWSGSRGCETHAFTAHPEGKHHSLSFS
The data set is described as follows: Binding affinity to wild-type human partial length JAK3 JH1 catalytic domain (I781 to S1124 residues) expressed in mammalian expression system measured after 1 hr by competitive binding assay.

The target of data set [6] is STE20/SPS1-related proline-alanine-rich protein kinase (Homo sapiens, UniProt Q9UEW8). The data set is described as follows: Binding affinity to wild-type human partial length STK39 (P43 to I357 residues) expressed in mammalian expression system measured after 1 hr by competitive binding assay.
A short description of data set [7]: Half life in Sprague-Dawley rat at 1 mg/kg, iv. Format: ADME, organism-based. To be noted: in vivo. The method in brief: (§2)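 Single intravenous dose of 1 mg/kg given to fed Sprague–Dawley rats (n = 3); plasma and brain samples collected for pharmacokinetic parameters, with total brain:plasma ratio computed.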
Data set [8] is described as follows: Tmax in Sprague-Dawley rat at 1 mg/kg, iv. The format is ADME, organism-based. To be noted: in vivo. The method in brief:
as §2

Data set [9] in a line: Cmax in Sprague-Dawley rat at 1 mg/kg, iv. Format: ADME, organism-based. Also noted: route intravenous, dose 1 mg/kg. To be noted: in vivo. An outline of the steps:
as §2

Data set [10] is described as follows: Ratio of drug concentration in brain to plasma in Sprague-Dawley rat at 1 mg/kg, iv. Format: ADME, organism-based. The method in brief:
as §2

Structures are written as SMILES. Values after ≈ are worked out from the molar mass of the structure shown. Bounds are passed on as bounds.

Sequence of Dual specificity protein kinase CLK2 (Homo sapiens) (P49760 whole entry, looked up, the tested form may be a part): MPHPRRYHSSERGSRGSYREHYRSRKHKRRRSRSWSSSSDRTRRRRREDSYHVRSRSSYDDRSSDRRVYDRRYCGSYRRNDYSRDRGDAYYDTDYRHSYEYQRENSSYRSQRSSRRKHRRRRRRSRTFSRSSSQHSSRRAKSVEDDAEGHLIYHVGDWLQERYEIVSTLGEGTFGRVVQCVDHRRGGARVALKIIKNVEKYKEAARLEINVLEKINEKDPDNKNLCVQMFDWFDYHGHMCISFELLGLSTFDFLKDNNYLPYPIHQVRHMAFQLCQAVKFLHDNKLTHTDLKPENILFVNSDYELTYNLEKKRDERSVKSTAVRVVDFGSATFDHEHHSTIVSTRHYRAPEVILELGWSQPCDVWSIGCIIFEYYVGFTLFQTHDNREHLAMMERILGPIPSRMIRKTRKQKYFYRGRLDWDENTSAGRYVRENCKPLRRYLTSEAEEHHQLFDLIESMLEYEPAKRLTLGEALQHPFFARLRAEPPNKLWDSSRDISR
Sequence of Dual specificity protein kinase CLK3 (Homo sapiens) (P49761 whole entry, looked up, the tested form may be a part): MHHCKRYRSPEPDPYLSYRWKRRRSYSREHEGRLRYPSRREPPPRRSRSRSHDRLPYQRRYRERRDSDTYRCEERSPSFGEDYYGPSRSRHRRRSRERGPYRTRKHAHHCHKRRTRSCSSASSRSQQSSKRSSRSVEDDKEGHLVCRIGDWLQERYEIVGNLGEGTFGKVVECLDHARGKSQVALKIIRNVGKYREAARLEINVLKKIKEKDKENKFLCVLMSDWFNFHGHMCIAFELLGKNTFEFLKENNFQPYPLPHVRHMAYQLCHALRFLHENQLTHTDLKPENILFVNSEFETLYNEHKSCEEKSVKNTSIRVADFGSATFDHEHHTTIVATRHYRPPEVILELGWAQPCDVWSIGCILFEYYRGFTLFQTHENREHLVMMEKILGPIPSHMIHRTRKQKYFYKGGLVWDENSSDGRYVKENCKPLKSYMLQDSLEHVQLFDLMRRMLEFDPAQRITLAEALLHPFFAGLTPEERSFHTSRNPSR

Regarding `CN(C)c1nccc(-c2cnn3ncccc23)n1`, the solubility thermodynamic in [1] was found to be 100 µg/mL (≈ 416 µM). Also, the Activity in data set [2] stood at 9.4%; in [3], 54%. Also, the dissociation constant (Kd) (commonly a measure of binding affinity in units of concentration) in [4] stood at 360 nM; in [5], 1800 nM; in data set [6] it was 10 µM. Moreover, in [7], the t1/2 came out at 12 min. Besides, the time of peak concentration (Tmax) (usually the time from dosing to the highest level) in [8] was 1.8 min. Further, the highest concentration (Cmax) – broadly, the peak of the concentration-time curve – in data set [9] was 1082.8 ng/mL. Also, the BPR in [10] was over 0.35.

The values are drawn from ChEMBL document CHEMBL4808225, “Discovery and Characterization of Selective and Ligand-Efficient DYRK Inhibitors” (J Med Chem, 2021).
